Screens: PubChem BioAssay, several laboratories
Cardio protect: myocardial damage modulation in H9c2 cells; protection from H2O2 cell death, % at 20 µM; 360,000 tested, 0.63% active; AID 588492; H9c2 cardiomyocytes, H2O2 injury protection, ATPLite, 2 h;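 active = compounds giving at least 50% protection of heart cells from peroxide-induced death in the single-dose screen, raw or plate-pattern-corrected value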;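 note: 0% = DMSO wells with peroxide and 100% = DMSO wells without peroxide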
ASAP1 GAP inh: blocks human ASAP1-stimulated Arf1 GTP hydrolysis; GDP FP detection; inhibition, % at 16.5 µM; 360,000 tested, 0.19% active; in the data active = inhibition above about 25%;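 note: 0% = vehicle with enzyme and substrate and 100% = no enzyme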
Neddylation inh: inhibitors of human cullin neddylation. P61081+Q13564. inhibition, % at 25 µM. TR-FRET cullin neddylation, biochemical. AID 651699. 360,000 tested, 0.58% active; in the data active = inhibition above about 36%
ARFGAP1 inh: inhibits rat ARF GTPase activating protein 1. Arfgap1-stimulated ARF1 GTP hydrolysis, GDP FP detection. Q62848. inhibition, % at 16.5 µM. 360,000 tested, 0.26% active;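 active = inhibition above a per-plate limit, mean inhibition of low control wells plus 3 SD, cut at about 25% in these data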;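 note: 0% = DMSO wells with enzyme and 100% = wells lacking Arfgap1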
Target sequence (Q62848 1-136 limits assumed): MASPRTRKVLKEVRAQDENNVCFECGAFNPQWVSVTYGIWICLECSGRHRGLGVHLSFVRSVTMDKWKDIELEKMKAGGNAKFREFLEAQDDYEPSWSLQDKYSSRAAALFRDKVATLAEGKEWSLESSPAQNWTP
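Material: rat Arfgap1 GAP domain (His6, aa 1-136), purified enzyme. Also added: human ARF1(Δ1-17)-GTP substrate. Compound dosing: 16.5 µM single point, 1.26% DMSO. Timing: enzyme reaction 120 min at 25 °C after 20 min preincubation. Signal: GDP detection by fluorescence polarization. Read-out basis: percent inhibition of GAP-stimulated GDP formation, scaled between DMSO and no-Arfgap1 medians.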
Neddyl conf: confirmation of human cullin neddylation inhibitors. shares compounds with Neddylation inh. TR-FRET cullin neddylation biochemical assay. calls only at 25 µM. 1,800 tested, 13% active. AID 652217; in the data active = inhibition above about 40%;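 note: neddylation substrate is the cullin 1 ring ligase complex with SKP2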
* hit, by the source's call; i = inactive; . = not tested or not shown; + = active, no number. Only some compounds are listed: those with a hit (about 1.6% of all), similar ones and a draw of the others.

SMILES | Cardio protect | ASAP1 GAP inh | Neddylation inh | ARFGAP1 inh | Neddyl conf
COc1cccc(OC)c1C(=O)NC(=S)NNC(=O)[C@H]1C[C@@H]1c1ccccc1 | -2 | -12 | 48* | 6 | i
O=C(Nc1sc2c(c1C(=O)NCCCO)CCCC2)c1ccccc1 | 9 | 3 | 30 | 7 | .
CC(=O)N(c1nc2ccccc2s1)N1C(=O)c2ccccc2C1=O | . | 6 | . | 5 | .
Cc1cc(N2CCN(CC(C)(C)O)C[C@@H]2C)ccc1N1CCN(Cc2ccccc2)[C@@H](C)C1 | . | 5 | . | 16 | .
COc1cccc(/C=N/c2oc(-c3ccccc3)cc2C#N)c1O | 2 | -5 | 46* | -4 | i
Cc1ccc(NC(=O)CN2C(=O)N/C(=C/c3ccccc3OCc3cccc(C(=O)O)c3)C2=O)cc1 | 6 | 0 | 1 | 14 | .
O=C(CSc1nc2ccc(NC(=O)CSc3nnnn3Cc3ccccc3)cc2s1)Nc1ccccc1 | -8 | 11 | 4 | -3 | .
CC(C)NC(=O)C1(C)CSCC(=O)N1CCOc1ccccc1 (stereo not drawn) | . | 16 | -4 | 9 | .
CC(=O)Nc1cccc2c1C(=O)NC2=O | 9 | 7 | 46* | 5 | +
CCOC(=O)C(=CNc1cc(C)ccc1C)C(=O)OCC | -4 | 0 | 6 | 11 | .
COCC(=O)N1C[C@H]2CON(C)[C@H]2C[C@H]1c1cccc(-c2cc(Cl)cc(Cl)c2)c1 | . | 7 | . | 3 | .
COc1ccc2[nH]c(C(=O)O)c(NS(=O)(=O)c3ccc(OC)c(OC)c3)c2c1 | 1 | -10 | 44* | -6 | +
C[C@H]1COc2cccc(N(C)CCO)c2S(=O)(=O)N1 | . | -2 | -2 | -5 | .
COc1ccc(-c2cc(NC(C)=O)c3ncc(-c4ccc(OC)c(OC)c4)n3c2)cc1OC | 67* | 14 | 34 | 0 | .
Nc1[nH]c(C(=O)c2ccc(Br)cc2)c(-c2ccc(Br)cc2)c1C(=O)NCc1cccc2ccccc12 | . | 3 | . | -7 | .
Cc1ccc(-c2n[nH]c(=O)c3ccccc23)cc1S(=O)(=O)NCCO | 76* | -2 | -3 | 0 | .
O=C(Nc1ccccc1)Nc1nnc(/C=C/c2ccccc2Cl)s1 | -1 | -7 | 45* | 4 | i
CN(C)CCCN1CC(=O)N2CCc3ccc(Br)cc3C2CC1=O (stereo not drawn) | . | 7 | . | -3 | .
COc1cccc(C=NNC(=S)NC2CC3CCC2C3)c1O (stereo not drawn) | . | 9 | . | -15 | .
Cc1ccc(Cl)cc1NC(=O)C(=O)N/N=C/c1ccc2c(c1)OCO2 | -1 | -5 | 39* | -2 | i
CCCc1cc(-n2ccnc2C)n2c(nc3ccccc32)c1C#N | -2 | -10 | 38* | 4 | i
CCCCCCc1c(C)[nH]c2nc3ccccc3n2c1=O | 7 | -13 | 13 | -11 | .
CCN1C(=O)/C(=C\c2ccc(-c3cccc(C(=O)OC)c3)o2)SC1=Nc1ccc(C(=O)O)cc1 | . | -1 | . | 0 | .
CC(C)(C)n1nnnc1SCC(=O)Nc1nn(-c2ccccc2)nc1C(N)=O | 13 | -9 | 48* | 4 | i
COc1cc(NC(=O)c2cc(-c3ccco3)on2)c(OC)cc1Cl | 2 | 6 | 41* | -8 | i
SMILES | Cardio protect | ASAP1 GAP inh | Neddylation inh | ARFGAP1 inh | Neddyl conf
N#Cc1ccccc1OCC(=O)N1N=C(c2cccs2)CC1c1ccco1 (stereo not drawn) | -1 | 4 | 51* | 3 | i
COc1cc(/C=N/NC(=O)c2ccncc2)ccc1OC(C)=O | -3 | 13 | -11 | -1 | .
COc1ccc(C2c3[nH]c4ccccc4c3CCN2Cc2ccoc2)c(F)c1 (stereo not drawn) | -11 | -5 | 41* | 5 | i
Cc1c(C)c2cc(Cl)c(OCc3nn[nH]n3)cc2oc1=O | 7 | -15 | 47* | 3 | i
COC(=O)c1cc2c(c3c4cc(C)ccc4n(S(=O)(=O)c4ccc(C)cc4)c13)C(=O)N(Cc1ccc(N(C)C)cc1)C2 | . | -1 | . | 16 | .
Cc1cc(/C=C(\C#N)C(=O)OCC(=O)NC(=O)NC(C)(C)C)c(C)n1CCC(C)C | -26 | 0 | 40* | 8 | i
